Source: PMC4687753 (Journal of the American Chemical Society, 2015)
“Also recorded” adds a separate entry of the source. *1 amine or outer side, *2 acyl side, *3 side chain or, on linkers, in order; H or OH if unused. Where a SMILES comes first, the peptide text is derived from it. Bridges are numbered along the chain shown (N, C = ends). Roman numbers before positions name the chains, in order. [ ]: non-standard residue; d: D form. X2 = O=C(O)CCC(=O)N1C[C@H](N[*:2])[C@@H](C(=O)[*:1])C1; X1 = O=C([C@H]1CCC[C@@H]1N[*:1])[*:2]; S5 = C=CCCC[C@](C)(N)C(=O)O

How the values were obtained:
[1] = tested on: wild-type mouse embryonic fibroblasts (MEFs); experiment: Cytochrome c release assay, permeabilized cells; format: cell-based; settings: digitonin-permeabilized wt MEFs, 10 μM peptide, 1 hour, western blot
[2] = tested on: bax−/−/bak−/− mouse embryonic fibroblasts (MEFs); experiment: Cytochrome c release assay, permeabilized cells; format: cell-based; settings: digitonin-permeabilized bax−/−/bak−/− MEFs, 10 μM peptide, 1 hour, western blot
[3] = tested on: unpermeabilized U937 cells; experiment: Cytochrome c release assay, unpermeabilized cells; format: cell-based; settings: unpermeabilized U937, 10 μM peptide, 3 hours at 37°C, western blot
Bcl-xL = Bcl-xL (Homo sapiens, UniProt Q07817); experiment: SPR solution competition assay; format: binding
Sequence of Bcl-xL (Q07817 1-209 limits assumed, species assumed): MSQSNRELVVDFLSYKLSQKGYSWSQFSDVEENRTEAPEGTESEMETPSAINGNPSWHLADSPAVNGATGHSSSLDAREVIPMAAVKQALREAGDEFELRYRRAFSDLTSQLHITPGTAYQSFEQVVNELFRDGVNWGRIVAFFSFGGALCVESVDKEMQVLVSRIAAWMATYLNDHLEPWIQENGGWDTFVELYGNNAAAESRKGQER

Mcl-1 = Mcl-1 (Homo sapiens, UniProt Q07820); experiment: SPR solution competition assay; format: binding
Sequence of Mcl-1 (Q07820 171-327 limits assumed): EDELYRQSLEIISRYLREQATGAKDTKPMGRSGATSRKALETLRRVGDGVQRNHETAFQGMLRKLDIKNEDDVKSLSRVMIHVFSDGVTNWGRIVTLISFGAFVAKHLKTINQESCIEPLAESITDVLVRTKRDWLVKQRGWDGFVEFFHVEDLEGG

Bcl-2 = Bcl-2 (Homo sapiens, UniProt P10415); experiment: SPR solution competition assay; format: binding
Sequence of Bcl-2 (P10415 1-217 limits assumed): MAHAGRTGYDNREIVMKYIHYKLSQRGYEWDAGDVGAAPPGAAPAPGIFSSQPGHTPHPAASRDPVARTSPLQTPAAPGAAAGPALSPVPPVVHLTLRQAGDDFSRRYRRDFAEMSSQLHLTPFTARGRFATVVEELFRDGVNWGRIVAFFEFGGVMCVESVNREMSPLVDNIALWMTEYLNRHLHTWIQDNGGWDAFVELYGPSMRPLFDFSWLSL

MEFs = experiment: Cell killing assay; format: cell-based, mouse; settings: 10 μM, 24 hours, CellTiter-Glo, two independent experiments
In short: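 Mouse embryonic fibroblasts kept in DME KELSO medium with 10% FBS, 250 μM L-asparagine and 50 μM 2-mercaptoethanol. Given 10 μM test compound or DMSO for 24 h. Viability measured by CellTiter-Glo luminescence (intracellular ATP) relative to DMSO; mean ± SD of two independent experiments.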

MDA-MB-231 = experiment: Cell killing assay; format: cell-based; settings: MDA-MB-231 (mammary), 10 μM, 24 hours, CellTiter-Glo, two independent experiments
MDA-MB-468 = experiment: Cell killing assay; format: cell-based; settings: MDA-MB-468 (mammary), 10 μM, 24 hours, CellTiter-Glo, two independent experiments
LIM-2405 = experiment: Cell killing assay; format: cell-based; settings: LIM-2405 (colon), 10 μM, 24 hours, CellTiter-Glo, two independent experiments
In short: (§1)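 Human tumour lines grown in RPMI with 10% FBS. Seeded at 1.5×10³ cells/well, then washed with serum-free medium after 24 h. Exposed to 10 μM test compound or DMSO in serum-free medium for 2 h, then FBS added to 10% final, for 24 h total exposure. Viability read as CellTiter-Glo luminescence (intracellular ATP) relative to DMSO; mean ± SD of two independent experiments.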

SW480 = experiment: Cell killing assay; format: cell-based; settings: SW480 (colon), 10 μM, 24 hours, CellTiter-Glo, two independent experiments
In short: as §1

A549 = experiment: Cell killing assay; format: cell-based; settings: A549 (lung), 10 μM, 24 hours, CellTiter-Glo, two independent experiments
In short: as §1

U937 lymphoma cells = settings: CellTiter-Glo; for effect of caspase inhibitor Q-VD-OPh on loss of U937 viability: 50 μM Q-VD-OPh, 2 hours; for cell viability relative to DMSO control: U937, 10 μM, 24 hours, two independent experiments; for U937 cell viability after 2 hours of treatment: titration, 2 hours serum-free, absence of caspase inhibitor
proteinase K = proteinase K (Parengyodontium album, UniProt P06873); experiment: Protease susceptibility assay; settings: same conditions as t1/2
Sequence of proteinase K (P06873 106-384, species assumed): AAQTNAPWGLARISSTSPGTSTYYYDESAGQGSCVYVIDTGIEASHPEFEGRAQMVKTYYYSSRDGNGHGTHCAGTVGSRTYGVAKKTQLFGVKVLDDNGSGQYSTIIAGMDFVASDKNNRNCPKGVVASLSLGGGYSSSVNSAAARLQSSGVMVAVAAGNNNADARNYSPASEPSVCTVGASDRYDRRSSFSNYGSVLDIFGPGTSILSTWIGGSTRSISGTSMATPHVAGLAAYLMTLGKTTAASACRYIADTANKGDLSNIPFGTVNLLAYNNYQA

| SMILES | cytochrome c release from pellet fraction to soluble cytosolic fraction [1] | cytochrome c release from pellet fraction to soluble cytosolic fraction [2] | location of cytochrome c after treatment of intact cells [3] | IC50 (Bcl-xL) [nM] | IC50 (Mcl-1) [nM] | IC50 (Bcl-2) [nM] | cell viability relative to DMSO control (MEFs) | cell viability relative to DMSO control (MDA-MB-231) | cell viability relative to DMSO control (MDA-MB-468) | cell viability relative to DMSO control (LIM-2405) | cell viability relative to DMSO control (SW480) | cell viability relative to DMSO control (A549) | effect of caspase inhibitor Q-VD-OPh on loss of U937 viability (U937 lymphoma cells) | cell viability relative to DMSO control (U937 lymphoma cells) | U937 cell viability after 2 hours of treatment (U937 lymphoma cells) | increase in half-life relative to the stapled peptide α-1 (proteinase K) [fold] | increase in half-life relative to α-Bim (proteinase K) |
| --- | --- | --- | --- | --- | --- | --- | --- | --- | --- | --- | --- | --- | --- | --- | --- | --- | --- |
| CC[C@H](C)[C@H](NC(C)=O)C(=O)N[C@H]1CCC[C@@H]1C(=O)N[C@H](C(=O)N[C@@H](C)C(=O)N[C@@H](CCC(N)=O)C(=O)N[C@H]1CN(C(=O)CCC(=O)O)C[C@@H]1C(=O)N[C@@H](CC(C)C)C(=O)N[C@@H](CCCNC(=N)N)C(=O)N[C@H]1CCC[C@@H]1C(=O)N[C@H](C(=O)NCC(=O)N[C@@H](CC(=O)O)C(=O)N[C@H]1CCC[C@@H]1C(=O)N[C@@H](Cc1ccccc1)C(=O)N[C@@H](CC(N)=O)C(=O)N[C@H]1CCC[C@@H]1C(=O)N[C@@H](Cc1ccc(O)cc1)C(=O)N[C@@H](Cc1ccc(O)cc1)C(=O)N[C@@H](C)C(=O)N[C@@H](CCCNC(=N)N)C(=O)N[C@@H](CCCNC(=N)N)C(N)=O)[C@@H](C)CC)[C@@H](C)CC [α/β-2] (I: LR[X1]IGD[X1]FN[X1]YYARR-NH2 / II: Ac-I[X1]IAQ; linker I:N-II:C via X2) | Slightly less cytochrome c release; also recorded: able to induce cytochrome c release | but not in bax^−/−/bak^−/− MEFs | cytochrome c exclusively in the pellet | – | – | – | – | – | – | – | – | – | – | – | – | – | – |
| C=CCCC[C@](C)(NC(=O)[C@H](CC(=O)O)NC(=O)CNC(=O)[C@@H](NC(=O)[C@](C)(CCCC=C)NC(=O)[C@H](CCCNC(=N)N)NC(=O)[C@H](CC(C)C)NC(=O)[C@H](CCC(=O)O)NC(=O)[C@H](CCC(N)=O)NC(=O)[C@H](C)NC(=O)[C@@H](NC(=O)[C@H](Cc1c[nH]c2ccccc12)NC(=O)[C@@H](NC(C)=O)[C@@H](C)CC)[C@@H](C)CC)[C@@H](C)CC)C(=O)N[C@@H](Cc1ccccc1)C(=O)N[C@@H](CC(N)=O)C(=O)N[C@@H](C)C(=O)N[C@@H](Cc1ccc(O)cc1)C(=O)N[C@@H](Cc1ccc(O)cc1)C(=O)N[C@@H](C)C(=O)N[C@@H](CCCNC(=N)N)C(=O)N[C@@H](CCCNC(=N)N)C(N)=O [α-1-LIN] | – | – | – | 80 | 4 | 189 | – | – | – | – | – | – | – | – | – | – | – |
| CC[C@H](C)[C@H](NC(C)=O)C(=O)N[C@H]1CCC[C@@H]1C(=O)N[C@H](C(=O)N[C@@H](C)C(=O)N[C@@H](CCC(N)=O)C(=O)N[C@H]1CN(C(=O)CCC(=O)O)C[C@@H]1C(=O)N[C@@H](CC(C)C)C(=O)N[C@@H](CCCNC(=N)N)C(=O)N[C@@]1(C)CCC/C=C\CCC[C@@](C)(C(=O)N[C@@H](Cc2ccccc2)C(=O)N[C@@H](CC(N)=O)C(=O)N[C@H]2CCC[C@@H]2C(=O)N[C@@H](Cc2ccc(O)cc2)C(=O)N[C@@H](Cc2ccc(O)cc2)C(=O)N[C@@H](C)C(=O)N[C@@H](CCCNC(=N)N)C(=O)N[C@@H](CCCNC(=N)N)C(N)=O)NC(=O)[C@H](CC(=O)O)NC(=O)CNC(=O)[C@H]([C@@H](C)CC)NC1=O)[C@@H](C)CC [α/β-1] (I: LR[S5]IGD[S5]FN[X1]YYARR-NH2 / II: Ac-I[X1]IAQ; staple (Z) I:3-I:7; linker I:N-II:C via X2) | able to induce cytochrome c release | but not in bax^−/−/bak^−/− MEFs | most of the cytochrome c was present in the soluble fraction | – | – | – | essentially no effect | no significant cell death | no significant cell death | no significant cell death | no significant cell death | no significant cell death | attenuated by Q-VD-OPh | potently impacted U937 lymphoma cell viability | significant reduction in cell viability | > 90 | > 500 fold |
| CC[C@H](C)[C@H](NC(C)=O)C(=O)N[C@@H](Cc1c[nH]c2ccccc12)C(=O)N[C@H](C(=O)N[C@@H](C)C(=O)N[C@@H](CCC(N)=O)C(=O)N[C@@H](CCC(=O)O)C(=O)N[C@@H](CC(C)C)C(=O)N[C@@H](CCCNC(=N)N)C(=O)N[C@@]1(C)CCC/C=C\CCC[C@@](C)(C(=O)N[C@@H](Cc2ccccc2)C(=O)N[C@@H](CC(N)=O)C(=O)N[C@@H](C)C(=O)N[C@@H](Cc2ccc(O)cc2)C(=O)N[C@@H](Cc2ccc(O)cc2)C(=O)N[C@@H](C)C(=O)N[C@@H](CCCNC(=N)N)C(=O)N[C@@H](CCCNC(=N)N)C(N)=O)NC(=O)[C@H](CC(=O)O)NC(=O)CNC(=O)[C@H]([C@@H](C)CC)NC1=O)[C@@H](C)CC [α-1, reference compound] | – | – | – | – | – | – | essentially no effect | no significant cell death | no significant cell death | no significant cell death | no significant cell death | no significant cell death | attenuated by Q-VD-OPh | efficiently killing U937 lymphoma cells | significant reduction in cell viability | – | ~ 6 fold |
